The values below come from ChEMBL document CHEMBL3763112, “Novel leucine ureido derivatives as aminopeptidase N inhibitors. Design, synthesis and activity evaluation” (Eur J Med Chem, 2016).

Experiment [1] concerns the target Histone deacetylase (HDAC1 and HDAC2) (Homo sapiens, UniProt Q13547+Q92769). The experiment in a line: Inhibition of HDAC1/HDAC2 in human HeLa cells nuclear extract preincubated for 5 mins before Boc-Lys (acetyl)-AMC substrate addition for 30 mins by microplate reader analysis. Type of experiment: cell-based.
For the next experiment, the system named is ES2. The experiment in a line: Antiinvasive activity against human ES2 cells assessed as reduction in cell invasion at 150 uM after 8 hrs by crystal violet staining based Matrigel assay. Type of experiment: functional. Summed up:
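Matrigel-coated transwell chambers rehydrated 2 h in RPMI-1640 + 1% FBS; lower chamber RPMI-1640 + 10% FBS. Compounds in 1% FBS medium added to the upper chamber with ES-2 cells (1 × 10^5/well) at the same time; invasion 8 h at 37 °C. Non-invaded cells swabbed off; remaining cells fixed, stained with 0.1% crystal violet, counted in five random fields (×100) per insert; mean of three independent experiments.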

The test system of another experiment is H22. The experiment in a line: Antimetastasis activity against mouse H22 cells implanted in mouse assessed as inhibition of tumour growth at 80 mg/kg/day, po administered 6 days/week for 2 weeks. Format: functional. An outline of the steps: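 H22 tumour cells given to mice via the caudal vein; animals randomly divided into 3 groups. Control received the same volume of excipient; the other groups received inhibitor orally at 80 mg/kg/day, 6 days/week for 2 weeks.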

In experiment [2] the target is T1, Aminopeptidase N (Sus scrofa, UniProt P15145).
T1 sequence (P15145 whole entry): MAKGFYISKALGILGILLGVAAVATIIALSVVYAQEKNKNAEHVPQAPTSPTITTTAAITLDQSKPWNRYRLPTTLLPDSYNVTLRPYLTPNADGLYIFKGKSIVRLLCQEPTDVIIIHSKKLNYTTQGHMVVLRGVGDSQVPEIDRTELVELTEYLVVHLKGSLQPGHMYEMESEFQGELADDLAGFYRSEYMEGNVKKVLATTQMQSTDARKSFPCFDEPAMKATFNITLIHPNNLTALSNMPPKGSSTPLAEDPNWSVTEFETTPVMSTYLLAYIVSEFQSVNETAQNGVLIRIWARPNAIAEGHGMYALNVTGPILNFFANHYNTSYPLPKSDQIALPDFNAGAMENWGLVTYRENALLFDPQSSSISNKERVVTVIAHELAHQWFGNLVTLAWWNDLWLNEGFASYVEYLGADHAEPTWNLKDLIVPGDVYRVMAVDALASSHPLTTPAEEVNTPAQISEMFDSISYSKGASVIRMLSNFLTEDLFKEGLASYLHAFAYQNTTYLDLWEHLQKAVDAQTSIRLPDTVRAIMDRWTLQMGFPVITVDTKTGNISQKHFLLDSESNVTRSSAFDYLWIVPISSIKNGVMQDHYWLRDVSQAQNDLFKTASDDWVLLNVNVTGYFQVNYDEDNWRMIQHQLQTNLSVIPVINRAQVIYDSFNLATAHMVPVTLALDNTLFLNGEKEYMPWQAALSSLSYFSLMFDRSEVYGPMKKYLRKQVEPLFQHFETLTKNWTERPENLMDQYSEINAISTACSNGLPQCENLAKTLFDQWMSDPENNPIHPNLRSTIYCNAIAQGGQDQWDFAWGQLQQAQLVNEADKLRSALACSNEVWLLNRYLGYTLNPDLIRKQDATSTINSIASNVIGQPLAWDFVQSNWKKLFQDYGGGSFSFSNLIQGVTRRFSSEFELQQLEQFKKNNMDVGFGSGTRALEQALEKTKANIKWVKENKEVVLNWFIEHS
The experiment in a line: Inhibition of APN in porcine kidney microsomes preincubated for 5 mins before L-leu-p-nitroanilide substrate addition for 30 mins by plate reader analysis.

For experiment [3], the target named is Aminopeptidase N (Homo sapiens, UniProt P15144). The experiment in a line: Inhibition of APN in human ES2 cells preincubated for 5 mins before L-leu-p-nitroanilide substrate addition for 1 hr by photometry. Type of experiment: cell-based. An outline of the steps:
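ES-2 ovarian clear cell carcinoma cell suspension (1 × 10^5 cells/well) used as the APN source in 10 mM PBS pH 7.4; inhibitors in buffer with 0.2% DMSO final. Pre-incubation 5 min at room temperature, then L-Leu-p-nitroanilide added, 1 h at 37 °C. Supernatant after centrifugation read by UV-Vis spectrophotometry; IC50 from regression of concentration/inhibition-rate data.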

Activity calls are given as the source filed them. No cut-off for these calls is given here.

Aminopeptidase N (Homo sapiens, UniProt P15144), sequence (P15144 whole entry): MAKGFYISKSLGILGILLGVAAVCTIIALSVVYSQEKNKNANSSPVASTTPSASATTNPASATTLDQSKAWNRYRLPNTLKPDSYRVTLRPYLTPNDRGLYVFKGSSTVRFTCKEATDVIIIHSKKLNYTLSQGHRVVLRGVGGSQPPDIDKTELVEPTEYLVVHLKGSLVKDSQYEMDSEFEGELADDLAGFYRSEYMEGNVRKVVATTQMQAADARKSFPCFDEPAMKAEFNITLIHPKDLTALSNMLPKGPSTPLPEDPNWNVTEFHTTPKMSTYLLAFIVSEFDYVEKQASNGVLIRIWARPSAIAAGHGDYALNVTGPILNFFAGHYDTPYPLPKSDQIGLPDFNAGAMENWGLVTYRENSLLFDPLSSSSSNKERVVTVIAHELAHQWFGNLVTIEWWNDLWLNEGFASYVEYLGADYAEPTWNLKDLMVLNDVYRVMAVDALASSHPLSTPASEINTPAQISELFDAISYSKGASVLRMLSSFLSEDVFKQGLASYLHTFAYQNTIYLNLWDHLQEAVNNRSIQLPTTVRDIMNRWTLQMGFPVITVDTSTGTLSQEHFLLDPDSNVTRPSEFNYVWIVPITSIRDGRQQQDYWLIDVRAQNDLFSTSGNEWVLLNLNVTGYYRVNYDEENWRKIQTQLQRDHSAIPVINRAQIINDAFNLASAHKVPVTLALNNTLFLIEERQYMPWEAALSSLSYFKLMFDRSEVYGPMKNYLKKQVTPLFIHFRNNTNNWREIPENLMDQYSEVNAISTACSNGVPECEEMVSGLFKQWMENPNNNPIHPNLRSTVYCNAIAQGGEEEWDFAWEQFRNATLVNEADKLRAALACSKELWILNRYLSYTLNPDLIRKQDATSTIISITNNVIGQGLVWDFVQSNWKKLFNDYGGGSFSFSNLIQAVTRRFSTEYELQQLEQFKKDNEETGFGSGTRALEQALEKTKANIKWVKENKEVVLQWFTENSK

On to `CC(C)C[C@H](NC(=O)[C@@H](O)[C@H](N)Cc1ccccc1)C(=O)O` [UBENIMEX], for which, in experiment [1], the IC50 was over 100 µM. Further, the inhibition result with ES2 is “Active”. The inhibition in vivo at 80 mg/kg/day in the experiment with H22 came to 75.9%.

Consider `CC(C)C[C@H](NC(=O)Nc1ccc(Cl)cc1Cl)C(=O)NO`, for which the IC50 at Aminopeptidase N [2] was 0.56 µM; in experiment [1], over 100 µM.

In the case of `CC(C)C[C@H](NC(=O)NCc1c(Cl)cccc1Cl)C(=O)NO`, the IC50 was 0.58 µM on Aminopeptidase N [2] and over 100 µM in experiment [1].

`Cc1ccc(NC(=O)N[C@@H](CC(C)C)C(=O)NO)c(C)c1`: the IC50 is 0.18 µM against Aminopeptidase N [2] and over 100 µM in experiment [1].

Consider `CC(C)C[C@H](NC(=O)Nc1c(F)cccc1F)C(=O)NO`, for which the IC50 at Aminopeptidase N [2] is 0.23 µM; in experiment [1], over 100 µM.

For `CC(C)C[C@H](NC(=O)Nc1ccc(F)cc1F)C(=O)NO`, the results for the IC50 (on Aminopeptidase N [2]; in experiment [1]) were 0.34 µM and over 100 µM, respectively.

As to `CC(C)C[C@H](NC(=O)Nc1c(C(C)C)cccc1C(C)C)C(=O)NO`, the IC50 at Aminopeptidase N [2] was 0.05 µM; in experiment [1], over 100 µM.

`CC(C)C[C@H](NC(=O)Nc1ccccc1)C(=O)NO`: the IC50 in experiment [1] is over 100 µM.

Consider `CC(C)C[C@H](NC(=O)NCc1c(F)cccc1F)C(=O)NO`, for which the IC50 on Aminopeptidase N [2] was 0.69 µM; in experiment [1], over 100 µM.

As for `CC(C)C[C@H](NC(=O)NCc1ccc(F)c(F)c1)C(=O)NO`, the IC50 against Aminopeptidase N [2] was 0.42 µM; in experiment [1], over 100 µM.

Consider `COc1ccc(CNC(=O)N[C@@H](CC(C)C)C(=O)NO)c(OC)c1`, for which the IC50 at Aminopeptidase N [2] is 0.46 µM; in experiment [1], over 100 µM.

In the case of `Cc1cccc(C)c1NC(=O)N[C@@H](CC(C)C)C(=O)NO`, the IC50 was 0.02 µM against Aminopeptidase N [2], over 100 µM in experiment [1] and 0.12 µM against Aminopeptidase N [3]. Further, in the experiment on ES2, the inhibition entry was “Active”. Besides, in the experiment on H22, the inhibition in vivo at 80 mg/kg/day is 91.7%.

Regarding `Cc1ccc(CNC(=O)N[C@@H](CC(C)C)C(=O)NO)cc1C`, the IC50 at Aminopeptidase N [2] was 0.44 µM; in experiment [1], over 100 µM.

As for `COc1ccc(NC(=O)N[C@@H](CC(C)C)C(=O)NO)cc1F`, the IC50 at Aminopeptidase N [2] was 0.42 µM; in experiment [1] it was over 100 µM.

For `Cc1ccc(NC(=O)N[C@@H](CC(C)C)C(=O)NO)cc1Cl`, the IC50 at Aminopeptidase N [2] was 0.09 µM; in experiment [1] it was over 100 µM.

Turning to `COc1ccc(NC(=O)N[C@@H](CC(C)C)C(=O)NO)c(OC)c1`, the values for the IC50 (against Aminopeptidase N [2]; in experiment [1]) were 0.46 µM and over 100 µM, respectively.

On to `CCc1cccc(CC)c1NC(=O)N[C@@H](CC(C)C)C(=O)NO`, for which the IC50 was 0.03 µM at Aminopeptidase N [2], over 100 µM in experiment [1] and 0.28 µM against Aminopeptidase N [3]. Further, the inhibition entry with ES2 was “Active”.

As to `CC(C)C[C@H](NC(=O)NCc1ccc(F)cc1F)C(=O)NO`, the results for the IC50 (at Aminopeptidase N [2]; in experiment [1]) were 0.33 µM and over 100 µM, respectively.

On to `Cc1cc(C)c(NC(=O)N[C@@H](CC(C)C)C(=O)NO)c(C)c1`, for which the IC50 at Aminopeptidase N [2] is 0.08 µM; in experiment [1] it was over 100 µM.

Regarding `Cc1cccc(CNC(=O)N[C@@H](CC(C)C)C(=O)NO)c1C`, the IC50 against Aminopeptidase N [2] was 0.07 µM; in experiment [1] it was over 100 µM.

A word on the IC50: it is the point on the concentration scale where inhibition reaches its midpoint. High values mean weaker potency in that assay, low ones greater potency in that assay. As usually defined, the inhibition in vivo is the share of the control response that was lost under treatment.
